Results taken from ChEMBL document CHEMBL1147105, “In vitro and in vivo activities of PD 0305970 and PD 0326448, new bacterial gyrase/topoisomerase inhibitors with potent antibacterial activities versus multidrug-resistant gram-positive and fastidious organism groups” (2007).

What was measured:
[1] = test system: Enterococcus faecalis; experiment: Antibacterial activity against VanB-resistant Enterococcus faecalis; type: functional
Outline: (§1)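 Broth microdilution MIC per CLSI guidelines, incubated at 35°C. Cation-adjusted Mueller-Hinton broth for nonfastidious organisms and staphylococci. Streptococci tested in the same broth with 3% lysed horse blood. Anaerobes tested in supplemented Brucella broth inside an anaerobe chamber (5% CO2, 5% H2, 90% N2), read after 48 h. Strains were mainly recent clinical isolates with confirmed identity.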

[2] = test system: Enterococcus faecium; experiment: Antibacterial activity against Enterococcus faecium; type: functional; outline: as §1
[3] = test system: Enterococcus faecium; experiment: Antibacterial activity against VanB-resistant Enterococcus faecium; type: functional; outline: as §1
[4] = test system: Listeria monocytogenes; experiment: Antibacterial activity against Listeria monocytogenes; type: functional
Outline: (§2)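 Broth microdilution MIC following CLSI guidelines, in cation-adjusted Mueller-Hinton broth containing 3% lysed horse blood, incubated at 35°C. Clinical isolates with identity confirmed. Reported as MIC range, MIC50 and MIC90.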

[5] = test system: Legionella pneumophila; experiment: Antibacterial activity against Legionella pneumophila; type: functional
Outline: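 Broth microdilution MIC per CLSI guidelines, run in buffered yeast extract α-ketoglutarate broth at 35°C and read after 48 h.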

[6] = test system: Moraxella catarrhalis; experiment: Antibacterial activity against beta-lactamase positive Moraxella catarrhalis; type: functional
[7] = test system: Citrobacter freundii; experiment: Antibacterial activity against Citrobacter freundii; type: functional
Outline: (§3)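 Broth microdilution MIC following CLSI guidelines, in cation-adjusted Mueller-Hinton broth, incubated at 35°C. Recent clinical isolates and reference strains, with identity confirmed by automated and standard microbiological methods. Results reported as MIC range, MIC50 and MIC90.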

[8] = test system: Klebsiella aerogenes; experiment: Antibacterial activity against Enterobacter aerogenes; type: functional; outline: as §3
[9] = test system: Klebsiella oxytoca; experiment: Antibacterial activity against Klebsiella oxytoca; type: functional; outline: as §3
[10] = test system: Klebsiella pneumoniae; experiment: Antibacterial activity against beta-lactamase positive Klebsiella pneumoniae; type: functional
Outline: (§4)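 MIC by CLSI broth microdilution for nonfastidious organisms, in cation-adjusted Mueller-Hinton broth incubated at 35°C.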

[11] = test system: Salmonella typhimurium; experiment: Antibacterial activity against Salmonella enterica serovar Typhimurium; type: functional, Salmonella enterica subsp. enterica serovar Typhimurium; outline: as §3
[12] = test system: Shigella flexneri; experiment: Antibacterial activity against Shigella flexneri; type: functional; outline: as §3
[13] = test system: Stenotrophomonas maltophilia; experiment: Antibacterial activity against Stenotrophomonas maltophilia; type: functional; outline: as §3
[14] = test system: Peptoniphilus asaccharolyticus; experiment: Antibacterial activity against Peptostreptococcus asaccharolyticus; type: functional
Outline: (§5)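 Anaerobic broth microdilution MIC following CLSI guidelines, in supplemented Brucella broth. Run in an anaerobe chamber under 5% CO2, 5% H2 and 90% N2 at 35°C, and read after 48 h. Reported as MIC range, MIC50 and MIC90.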

[15] = test system: Finegoldia magna; experiment: Antibacterial activity against Peptostreptococcus magnus; type: functional; outline: as §5
[16] = test system: Bacteroides thetaiotaomicron; experiment: Antibacterial activity against Bacteroides thetaiotaomicron; type: functional; outline: as §5
[17] = test system: Staphylococcus aureus; experiment: Antibacterial activity against vancomycin-intermediate Staphylococcus aureus; type: functional; outline: as §1
[18] = test system: Staphylococcus epidermidis; experiment: Antibacterial activity against oxacillin-susceptible Staphylococcus epidermidis; type: functional; outline: as §4
[19] = test system: Alloiococcus otitis; experiment: Antibacterial activity against Alloiococcus otitidis; type: functional
Outline: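 MIC by broth microdilution following CLSI guidelines, in cation-adjusted Mueller-Hinton broth with 3% lysed horse blood. Incubated at 35°C and read after 48 h. Reported as MIC range, MIC50 and MIC90.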

[20] = test system: Streptococcus agalactiae; experiment: Antibacterial activity against Streptococcus agalactiae; type: functional; outline: as §2
[21] = test system: Streptococcus equinus; experiment: Antibacterial activity against Streptococcus bovis; type: functional
Outline: (§6)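 Broth microdilution MIC following CLSI guidelines, in cation-adjusted Mueller-Hinton broth with 3% lysed horse blood. Plates incubated at 35°C. Clinical isolates and reference strains, with identity confirmed by standard microbiological methods.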

[22] = test system: Streptococcus sanguinis; experiment: Antibacterial activity against Streptococcus sanguis; type: functional; outline: as §6
[23] = test system: Streptococcus pneumoniae; experiment: Antibacterial activity against penicillin-susceptible Streptococcus pneumoniae; type: functional; outline: as §1
[24] = test system: Streptococcus pneumoniae; experiment: Antibacterial activity against penicillin-resistant Streptococcus pneumoniae; type: functional; outline: as §1
[25] = test system: Streptococcus pneumoniae; experiment: Antibacterial activity against levofloxacin-resistant Streptococcus pneumoniae; type: functional; outline: as §1
[26] = test system: Enterococcus faecalis; experiment: Antibacterial activity against VanA-resistant Enterococcus faecalis; type: functional; outline: as §1
[27] = test system: Anaerococcus prevotii; experiment: Antibacterial activity against Peptostreptococcus prevotii; type: functional; outline: as §5
[28] = test system: Prevotella corporis; experiment: Antibacterial activity against Prevotella corporis; type: functional; outline: as §5
[29] = test system: Prevotella melaninogenica; experiment: Antibacterial activity against Prevotella melaninogenica; type: functional; outline: as §5
[30] = test system: Hoylesella oralis; experiment: Antibacterial activity against Prevotella oralis; type: functional; outline: as §5
[31] = test system: Neisseria meningitidis; experiment: Antibacterial activity against Neisseria meningitidis; type: functional
Outline: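 MIC by broth microdilution in gonococcal broth, incubated at 35°C in 5% CO2. Reported as MIC range, MIC50 and MIC90.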

[32] = test system: Streptococcus viridans; experiment: Antibacterial activity against Streptococcus viridans; type: functional; outline: as §6
[33] = test system: Parabacteroides distasonis; experiment: Antimicrobial activity against Bacteroides distasonis; type: functional
Outline: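 Anaerobic broth microdilution MIC following CLSI guidelines, in supplemented Brucella broth. Incubated at 35°C in a chamber under 5% CO2, 5% H2 and 90% N2. Read after 48 h.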

COc1c(N2CCNC(C)C2)c(F)cc2c(=O)c(C(=O)O)cn(C3CC3)c12 (stereo not drawn) [GATIFLOXACIN]
0.004 µg/mL: MIC50 [31]
0.03 µg/mL: MIC50 [6] | MIC50 [9] | MIC50 [11] | MIC50 [12]
2 µg/mL: MIC [3]
64 µg/mL: MIC90 [2]
0.25 µg/mL: MIC50 [7] | MIC50 [20] | MIC90 [20] | MIC50 [23] | MIC50 [24] | MIC50 [28] | MIC50 [29] | MIC50 [30]
0.06 µg/mL: MIC90 [6] | MIC90 [11] | MIC90 [12] | MIC [14] | MIC [15] | MIC50 [19] | MIC90 [19] | MIC [27]
16 µg/mL: MIC90 [1] | MIC90 [7] | MIC90 [10] | MIC90 [16] | MIC90 [33]
8 µg/mL: MIC50 [1] | MIC50 [2] | MIC90 [13] | MIC [17] | MIC [26]
1 µg/mL: MIC90 [4] | MIC50 [8] | MIC90 [9] | MIC50 [10] | MIC50 [13] | MIC50 [21] | MIC90 [21] | MIC90 [24]
0.125 µg/mL: MIC [18]
0.5 µg/mL: MIC50 [4] | MIC50 [22] | MIC90 [22] | MIC90 [23] | MIC90 [28] | MIC90 [29] | MIC90 [30] | MIC50 [32] | MIC90 [32]
32 µg/mL: MIC90 [8]
0.008 µg/mL: MIC50 [5] | MIC90 [5] | MIC90 [31]
4 µg/mL: MIC50 [16] | MIC50 [25] | MIC90 [25] | MIC50 [33]

C[C@H]1NCc2cc(-c3ccc4c(=O)c(C(=O)O)cn(C5CC5)c4c3OC(F)F)ccc21 [GARENOXACIN]
4 µg/mL: MIC [3] | MIC50 [13] | MIC90 [16] | MIC90 [33]
64 µg/mL: MIC90 [10]
> 64 µg/mL: MIC90 [7] | MIC90 [8]
0.015 µg/mL: MIC [14] | MIC [15] | MIC [27]
0.004 µg/mL: MIC50 [31] | MIC90 [31]
0.008 µg/mL: MIC90 [5]
0.125 µg/mL: MIC50 [9] | MIC90 [11] | MIC90 [12] | MIC50 [20] | MIC90 [20] | MIC50 [22] | MIC50 [23] | MIC90 [23] | MIC90 [24] | MIC50 [32]
0.03 µg/mL: MIC50 [11] | MIC50 [12] | MIC50 [24]
0.002 µg/mL: MIC50 [5]
2 µg/mL: MIC50 [1] | MIC50 [8] | MIC90 [9] | MIC50 [16] | MIC90 [25] | MIC [26] | MIC50 [33]
8 µg/mL: MIC90 [1] | MIC50 [2] | MIC90 [13]
0.25 µg/mL: MIC50 [4] | MIC50 [21] | MIC90 [21] | MIC90 [22] | MIC50 [28] | MIC50 [29] | MIC50 [30] | MIC90 [32]
0.5 µg/mL: MIC90 [4]
≤ 0.001 µg/mL: MIC50 [19] | MIC90 [19]
0.06 µg/mL: MIC50 [6] | MIC90 [6] | MIC [18]
1 µg/mL: MIC50 [7] | MIC50 [10] | MIC [17] | MIC50 [25] | MIC90 [28] | MIC90 [29] | MIC90 [30]
32 µg/mL: MIC90 [2]
